The nature of series [1]: Retention time of the compound. Format: ADME. The gist of the method: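 Peptide (0.5 mg/mL, 10 μL) was loaded in TEAP pH 7.0/CH3CN (76/24), acidified with H3PO4 where insoluble. Elution used a 30-48% CH3CN gradient over 30 min at 1.5 mL/min. Retention time is reported in minutes.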
The target of series [2] is T1, Gonadotropin-releasing hormone receptor (Homo sapiens, UniProt P30968).
T1 sequence (P30968 whole entry): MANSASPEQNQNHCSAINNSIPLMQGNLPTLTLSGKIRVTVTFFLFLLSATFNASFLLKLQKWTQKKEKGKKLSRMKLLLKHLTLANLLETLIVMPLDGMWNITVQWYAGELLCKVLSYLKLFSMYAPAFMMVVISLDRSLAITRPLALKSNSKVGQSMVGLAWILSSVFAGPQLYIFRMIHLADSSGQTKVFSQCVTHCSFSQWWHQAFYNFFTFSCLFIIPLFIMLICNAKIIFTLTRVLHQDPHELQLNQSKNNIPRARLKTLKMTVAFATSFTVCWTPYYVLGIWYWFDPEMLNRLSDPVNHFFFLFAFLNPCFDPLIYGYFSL
The series is described as follows: The binding affinity towards Gonadotropin-releasing hormone receptor.

Starred links: 1 amine or outer side, 2 acyl side, 3 side chain; linkers in the order of their positions; H or OH if unused. Non-standard residues stand in square brackets, D forms with d. Residues, ends and D or L forms follow the SMILES beside them. *: point of attachment. Phe(4-NH(5-NH2triazol-3-yl)) = Nc1nc(Nc2ccc(C[C@H](N)C(=O)O)cc2)n[nH]1; dNva(5-oxo-5-(4-MeOPh)) = COc1ccc(C(=O)CC[C@@H](N)C(=O)O)cc1; X1 = Nc1nc(Nc2ccc(C[C@@H](N[*:1])C(=O)[*:2])cc2)n[nH]1; Triazol3yl(1,2,4-5-NH2) = Nc1nc(*)n[nH]1; dPhe(4-Cl) = N[C@H](Cc1ccc(Cl)cc1)C(=O)O; d2Nal = N[C@H](Cc1ccc2ccccc2c1)C(=O)O; Lys(iPr) = CC(C)NCCCC[C@H](N)C(=O)O; d3Pal = N[C@H](Cc1cccnc1)C(=O)O; NMeL = CN[C@@H](CC(C)C)C(=O)O; Nicotinoyl = O=C(c1cccnc1)*; dOrn = NCCC[C@@H](N)C(=O)O; Orn = NCCC[C@H](N)C(=O)O

This passage reports RT and Kd results from ChEMBL document CHEMBL1125357, “Gonadotropin-releasing hormone antagonists with N omega-triazolylornithine, -lysine, or -p-aminophenylalanine residues at positions 5 and 6” (J Med Chem, 1992).

As usually defined, the Kd is a measure of binding affinity in units of concentration. Lower therefore signals tighter binding.

For the compound `CC(=O)N[C@H](Cc1ccc2ccccc2c1)C(=O)N[C@H](Cc1ccc(Cl)cc1)C(=O)N[C@H](Cc1cccnc1)C(=O)N[C@@H](CO)C(=O)N[C@@H](CCCCNc1n[nH]c(N)n1)C(=O)N[C@H](CCCCNc1n[nH]c(N)n1)C(=O)N[C@@H](CC(C)C)C(=O)N[C@@H](CCCCNC(C)C)C(=O)N1CCC[C@H]1C(=O)NCC(N)=O`, the RT in series [1] came out at 5.53 min. The compound further came in with a Kd in series [2] of 0.86 nM.

Regarding `CC(=O)N[C@H](Cc1ccc2ccccc2c1)C(=O)N[C@H](Cc1ccc(Cl)cc1)C(=O)N[C@H](Cc1cccnc1)C(=O)N[C@@H](CO)C(=O)N[C@@H](CCCNC(=N)N)C(=O)N[C@H](Cc1cccnc1)C(=O)N[C@@H](CC(C)C)C(=O)N[C@@H](CCCNC(=N)N)C(=O)N1CCC[C@H]1C(=O)N[C@H](C)C(N)=O`, the RT in series [1] came to 14.1 min. Also, in series [2], the Kd worked out at 0.24 nM.

With `CC(=O)N[C@H](Cc1ccc2ccccc2c1)C(=O)N[C@H](Cc1ccc(Cl)cc1)C(=O)N[C@H](Cc1cccnc1)C(=O)N[C@@H](CO)C(=O)N[C@@H](CCCCNC(=O)c1cccnc1)C(=O)N[C@H](CCCCNC(=O)c1cccnc1)C(=O)N[C@@H](CC(C)C)C(=O)N[C@@H](CCCCNC(C)C)C(=O)N1CCC[C@H]1C(=O)N[C@H](C)C(N)=O` (Ac-[d2Nal][dPhe(4-Cl)][d3Pal]SK(Nicotinoyl)[dK](Nicotinoyl)L[Lys(iPr)]P[dA]-NH2), the RT in series [1] is listed as 13.6 min. Moreover, the Kd in series [2] worked out at 0.35 nM.

In series [1], `CC(=O)N[C@H](Cc1ccc2ccccc2c1)C(=O)N[C@H](Cc1ccc(Cl)cc1)C(=O)N[C@H](Cc1cccnc1)C(=O)N[C@@H](CO)C(=O)N[C@@H](CCCCNc1n[nH]c(N)n1)C(=O)N[C@H](CCCCNc1n[nH]c(N)n1)C(=O)N[C@@H](CC(C)C)C(=O)N[C@@H](CCCCNC(C)C)C(=O)N1CCC[C@H]1C(=O)N[C@H](C)C(N)=O` (Ac-[d2Nal][dPhe(4-Cl)][d3Pal]SK(Triazol3yl(1,2,4-5-NH2))[dK](Triazol3yl(1,2,4-5-NH2))L[Lys(iPr)]P[dA]-NH2) had an RT of 7.08 min. In addition, binding in series [2] was put at a Kd of 0.48 nM.

Regarding `COc1ccc(C(=O)CC[C@@H](NC(=O)[C@H](CCCN=C(N)N)NC(=O)[C@H](CO)NC(=O)[C@@H](Cc2cccnc2)NC(=O)[C@@H](Cc2ccc(Cl)cc2)NC(=O)[C@@H](Cc2ccc3ccccc3c2)NC(C)=O)C(=O)N[C@@H](CC(C)C)C(=O)N[C@@H](CCCN=C(N)N)C(=O)N2CCC[C@H]2C(=O)N[C@H](C)C(N)=O)cc1` (Ac-[d2Nal][dPhe(4-Cl)][d3Pal]SR[dNva(5-oxo-5-(4-MeOPh))]LRP[dA]-NH2), the RT in series [1] is 22.8 min. Binding in series [2] was put at a Kd of 0.67 nM.

With `CC(=O)N[C@H](Cc1ccc2ccccc2c1)C(=O)N[C@H](Cc1ccc(Cl)cc1)C(=O)N[C@H](Cc1cccnc1)C(=O)N[C@@H](CO)C(=O)N[C@@H](CCCNc1n[nH]c(N)n1)C(=O)N[C@H](CCCNc1n[nH]c(N)n1)C(=O)N[C@@H](CC(C)C)C(=O)N[C@@H](CCCCNC(C)C)C(=O)N1CCC[C@H]1C(=O)N[C@H](C)C(N)=O` (Ac-[d2Nal][dPhe(4-Cl)][d3Pal]S[Orn](Triazol3yl(1,2,4-5-NH2))[dOrn](Triazol3yl(1,2,4-5-NH2))L[Lys(iPr)]P[dA]-NH2), the RT in series [1] was 6.2 min. In series [2], this compound displayed a Kd of 0.21 nM.

In series [1], `CC(=O)N[C@H](Cc1ccc2ccccc2c1)C(=O)N[C@H](Cc1ccc(Cl)cc1)C(=O)N[C@H](Cc1cccnc1)C(=O)N[C@@H](CO)C(=O)N[C@@H](Cc1ccc(Nc2n[nH]c(N)n2)cc1)C(=O)N[C@H](Cc1ccc(Nc2n[nH]c(N)n2)cc1)C(=O)N(C)[C@@H](CC(C)C)C(=O)N[C@@H](CCCCNC(C)C)C(=O)N1CCC[C@H]1C(=O)N[C@H](C)C(N)=O` (Ac-[d2Nal][dPhe(4-Cl)][d3Pal]S[Phe(4-NH(5-NH2triazol-3-yl))][X1][NMeL][Lys(iPr)]P[dA]-NH2) gave an RT of 10.6 min.
